Most compounds without a hit are left out; they make up all but 0.62% or so of the library.
TNAP inh no acc: TNAP (human) inhibition, acceptor-free conditions; purified TNAP, CDP-star luminescence, 30 min; inhibition, % at 20 µM; actives 0.26% (n = 200,000); AID 1012;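 active = tissue-nonspecific alkaline phosphatase inhibition above about 50% at 20 µM in the single-dose screen, limit read from the data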;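 note: 0% = DMSO negative control and 100% = EDTA positive control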
TNAP act hi DEA: TNAP (human) activation, high acceptor. P05186. purified TNAP, CDP-star luminescence, 1 M DEA, 30 min; hits give high values; 0 = EDTA background, 1 = DMSO-only activity. activation factor at 20 µM. 200,000 tested, under 10 active;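 active = activation factor at least 2 at 20 µM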
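Test system – human TNAP · Doses – 20 µM single point · Incubation – 30 min, room temperature · Signal – luminescent substrate turnover signal · Read-out basis – activation factor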
PMI act satM6P: increases human PMI activity with near-saturating mannose 6-phosphate. P34949. coupled PMI enzyme assay, resazurin fluorescence, 20 min; hits give high values; 1 = untreated enzyme, 0 = substrate-free blank. activation factor at 20 µM. actives 0.34% (n = 190,000);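 active = activation factor of 2 or more at 20 µM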
Target sequence (P34949 whole entry, looked up): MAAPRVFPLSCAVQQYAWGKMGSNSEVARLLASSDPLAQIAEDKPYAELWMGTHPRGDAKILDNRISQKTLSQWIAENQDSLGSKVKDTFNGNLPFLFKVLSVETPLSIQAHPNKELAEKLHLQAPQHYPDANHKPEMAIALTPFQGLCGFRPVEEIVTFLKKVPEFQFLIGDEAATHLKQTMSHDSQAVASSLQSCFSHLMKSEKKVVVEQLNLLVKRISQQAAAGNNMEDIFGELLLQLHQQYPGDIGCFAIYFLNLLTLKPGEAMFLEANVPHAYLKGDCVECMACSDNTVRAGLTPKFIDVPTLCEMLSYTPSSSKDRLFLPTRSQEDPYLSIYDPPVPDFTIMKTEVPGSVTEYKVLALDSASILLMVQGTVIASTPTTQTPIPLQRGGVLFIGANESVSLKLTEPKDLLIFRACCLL
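Test system: human phosphomannose isomerase with PGI, G6PDH, diaphorase coupling enzymes; amount: 15 ng/mL PMI; incubation: enzyme reaction with compound 20 min at room temperature; technique: resorufin fluorescence (Ex 544/Em 590 nm) from resazurin via diaphorase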
TNAP inh hiacc: blocks human TNAP under high phosphate acceptor concentration; AID 1135; actives 0.03% (n = 200,000); P05186; purified TNAP, CDP-star luminescence, 1 M DEA; inhibition, % at 20 µM;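 active = over 50% inhibition of tissue-nonspecific alkaline phosphatase at 20 µM in the single-dose screen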;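 note: plate controls were DMSO wells for no effect and EDTA-quenched wells as full inhibition for full effect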
PMI act: activators of human phosphomannose isomerase; activation factor at 20 µM; purified human PMI, coupled resazurin fluorescence, 20 min; hits give high values; 1 = vehicle control, 0 substrate-free wells; actives 0.005% (n = 190,000); P34949;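 active = activation factor of 2 or more at 20 µM, relative to plate controls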
* marks the source's active call; other numbers are inactive results; nt = no result shown.

SMILES | TNAP inh no acc | TNAP act hi DEA | PMI act satM6P | TNAP inh hiacc | PMI act
NC(=S)N/N=C/c1ccc(-c2cc(Cl)c(Cl)cc2Cl)o1 | 1 | 1 | 2* | -4 | 1.6
CN=C(Nc1cccc(Cl)c1)SC1CC(=O)N(c2ccc(OC)cc2)C1=O (centres undefined) | -8 | 1.1 | 0.9 | -6 | 0.8
CSc1cnn(Cc2ccccc2)c(=O)c1SCc1ccccc1 | 12 | 1 | 2.5* | 3 | 1.6
CCOC(=O)CC(NC(=O)c1ccc(C)cc1)c1ccc(OC)cc1 (centres undefined) | -15 | 1 | 1 | -5 | 1
Cc1ccc(C)c(N=Nc2nc3ccccc3n2C)c1 | 14 | 0.8 | 2.2* | 16 | 1.3
C/C(=N/NC(=O)c1cc(-c2ccc(Br)s2)[nH]n1)c1ccco1 | -59 | 1 | 0.9 | 0 | 0.9
Fc1cccc(Nc2nc(Cl)nc(Cl)n2)c1 | -6 | 1.1 | 2.2* | -8 | 1.8
Nc1n[nH]c(-c2ccccc2[N+](=O)[O-])n1 | 86* | 1 | 1 | 2 | 1.1
Cc1cccc(N=Cc2c(O)cc(C)oc2=O)c1 | -5 | 1 | 1 | -2 | 1.1
Cc1ccc(-c2nn(CCC(=O)O)cc2CCC(=O)O)cc1 | -18 | 1.1 | 1.1 | -7 | 1
N#Cc1c(NC(=O)CSc2nnc(-c3ccccc3)o2)sc2c1CCCC2 | 4 | 0.4 | 1 | 63* | 1.1
COC(=O)c1cc(=O)c2c(C)nc(C(Cl)(Cl)Cl)nc2[nH]1 | -31 | 1 | 1.1 | -3 | 1.2
CC1(C)CC(=O)C=C(NCc2ccccc2)C1 | -9 | 1 | 1 | -1 | 1
CC(=O)N/C(=C/c1ccc2c(c1)OCO2)C(=O)NCc1ccccc1 | 67* | 1 | 1 | -1 | 0.9
COc1ccc(CNC(=O)CCn2c(=O)oc3ccccc32)c(OC)c1 | -10 | 1.1 | 0.9 | -7 | 1.1
Cc1ccc(C)c(N/N=C2\CCCNC2=O)c1 | 8 | 1 | 2.5* | 1 | 1.8
N#C/C(=C\c1ccncc1)c1nc2ccccc2c(=O)[nH]1 | 54* | 1 | 1.4 | 3 | 1.4
CCc1n[nH]c2c1/C(=N\O)CC(C)(C)C2 | 3 | 1.1 | 1.1 | -7 | 1
NC(=S)Nc1nc2ccccc2[nH]c1=O | 71* | 0.8 | 0.9 | 16 | 0.9
CN(/C=C1/C(=O)CNC1=O)CCO | -12 | 1 | 1 | 0 | 1
Nc1ccc(C(=O)N/N=C/c2sc(N3CCOCC3)nc2-c2ccccc2)cc1 | -8 | 1 | 1.2 | 0 | 1.1
COc1ccc(/C=N/Nc2ccc(C(=O)O)cc2)cc1Br | -10 | 1 | 2.5* | -3 | 1.8
CCc1ccc(OC(C)c2nnc(SCC(=O)Nc3ncccc3C)n2C)cc1 (centres undefined) | -7 | 1 | 1 | 1 | 0.9
C/C=C(/C)C(=O)O[C@H]1[C@@H](O)c2c(ccc3ccc(=O)oc23)OC1(C)C | -9 | 1.1 | 1.1 | -5 | 1.1
Cc1cc2oc(=O)cc(CN3CCN(Cc4ccccc4)CC3)c2cc1Cl | 0 | 1 | 0.9 | -3 | 0.8
SMILES | TNAP inh no acc | TNAP act hi DEA | PMI act satM6P | TNAP inh hiacc | PMI act
COc1ccc(-c2[nH]nc3oc(=O)cc(C)c23)cc1 | 90* | 0.9 | 0.9 | 8 | 0.9
COc1ccc(C(=O)Nc2cc(C)on2)cc1S(=O)(=O)N1CC(c2ccccc2)CC1=O (centres undefined) | -1 | 1 | 0.9 | 4 | 1
O=C(O)c1cc(-c2ccco2)[nH]n1 | 51* | 0.9 | 1.9 | 5 | 1.4
COc1cc(/C=C2/C(=O)ON=C2c2ccccc2)ccc1O | 52* | 0.6 | 1.1 | 37 | 1.1
Cc1ccc(CO/N=C/c2c(O)cc(C)oc2=O)cc1 | 2 | 0.9 | 1.1 | 6 | 1.1
Cn1c(=O)c2c(-c3ccccc3F)c3c(nc2n(C)c1=O)-c1ccccc1C3O (centres undefined) | 28 | 1 | 2.1* | 1 | 1.8
CC1Cc2ccccc2N1S(=O)(=O)c1cccc(C(=O)N2CCN(c3ncccn3)CC2)c1 (centres undefined) | -3 | 1 | 1.1 | -5 | 1
O=C(Cc1ccccc1)NC1(Cc2ccc(O)cc2)CCCCC1 | -3 | 1 | 0.9 | 4 | 0.8
CCC(=O)n1nc(-c2ccc(Cl)cc2)nc1SC | 60* | 1 | 0.9 | 0 | 0.9
Cc1ccccc1C(=O)NNC(=O)CSc1nc(-c2ccccc2)cc(=O)[nH]1 | 75* | 1 | 1.1 | -4 | 1.1
CSc1nc(-c2ccccc2)nn1C(=O)c1ccccc1 | 56* | 1 | 0.9 | 0 | 0.9
C/C(N)=C(/C#N)C(=O)CSc1n[nH]c(-c2ccccc2Br)n1 | 92* | 1 | 1 | 2 | 1
CC[n+]1ccccc1/C=C/c1ccc(N(C)C)cc1 | 8 | 0.7 | 1 | 27 | 0.7
COc1ccc(C2CC(c3cccs3)=NN2S(C)(=O)=O)cc1OC (centres undefined) | -35 | 1.1 | 1 | -6 | 1
CCOC(=O)/C(C#N)=C\c1cc(OC)c(OC)cc1[N+](=O)[O-] | -5 | 1 | 0.3 | -4 | 0.6
Cc1nnc(SCc2nnc(-c3ccccc3Br)o2)s1 | -13 | 1 | 1 | -2 | 1
O=C(O)CNC(=O)/C=C/c1ccc(Cl)cc1Cl | 60* | 1 | 1 | 1 | 1
c1ccc(-c2nc(CSc3n[nH]c(-c4cccs4)n3)cs2)cc1 | 60* | 1.1 | 1.1 | -5 | 1
CC[n+]1c(/C=C/c2ccc(N(C)C)cc2)ccc2ccccc21 | 60* | 0.4 | 1 | 60* | 0.7
CCOC(=O)N1CCC2(CC1)C(C#N)=C(N)Oc1c2c(C)nn1-c1cccc(Cl)c1 | -6 | 1 | 2* | -4 | 1.5
CCSc1ccc2nnc(-c3cccc(F)c3)n2n1 | -15 | 1 | 2* | -2 | 1
CC(=O)c1ccc2noc(-c3ccc(C)cc3)c2c1 | -4 | 0.9 | 2* | 7 | 1.9
CC1CC(C)CN(CC(=O)N2CCOCC2)C1 (centres undefined) | -5 | 1 | 1 | -1 | 1
CCN(CC)CC(C)OC(=O)c1ccccc1Cl (centres undefined) | -9 | 1 | 1 | -4 | 1
CSc1nnc(-c2ccccc2Cl)n1N | 2 | 1.1 | 1.2 | -7 | 1.1
COc1ccc(C(=O)N/N=C/c2c(CO)cnc(C)c2O)cc1 | -26 | 1 | 1.4 | -2 | 1.1
COc1ccccc1C(=O)C1Nc2ccccc2-c2nnc(SC)nc2O1 (centres undefined) | -4 | 1 | 2.5* | 4 | 1.7
Cc1ccc(C(=O)N2CCN(CCNC(=O)C(=O)NC(C)C)CC2)cc1 | -7 | 1 | 1.1 | -1 | 1.1
CCCCc1c(C)nc2ccc(C)cc2c1SCCC(=O)O | -6 | 1 | 1.5 | -3 | 1.5
